Each structure is given as a SMILES string. Where only a bound is given, the exact number is not on record here.

As usually defined, the Ki is a dissociation constant, usually derived from enzyme kinetics or from competition with a known ligand. Read a low Ki as higher affinity.

This assay concerns the target T1, 5-hydroxytryptamine receptor 1A (Rattus norvegicus, UniProt P19327).
T1 sequence (P19327 whole entry): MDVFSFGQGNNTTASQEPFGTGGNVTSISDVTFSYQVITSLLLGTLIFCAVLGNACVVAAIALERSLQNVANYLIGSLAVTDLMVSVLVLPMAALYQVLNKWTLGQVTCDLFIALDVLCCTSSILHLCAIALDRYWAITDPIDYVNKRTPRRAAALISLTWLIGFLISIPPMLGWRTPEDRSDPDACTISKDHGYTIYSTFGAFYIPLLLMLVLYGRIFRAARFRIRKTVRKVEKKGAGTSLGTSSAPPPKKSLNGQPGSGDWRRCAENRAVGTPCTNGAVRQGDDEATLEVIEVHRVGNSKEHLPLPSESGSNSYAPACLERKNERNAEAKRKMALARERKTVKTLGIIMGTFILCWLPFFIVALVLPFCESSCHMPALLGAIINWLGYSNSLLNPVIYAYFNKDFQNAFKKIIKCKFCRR
In words: Displacement of [3H]2-(di-N-propylamino)-8-hydroxytetralin from central 5-hydroxytryptamine 1A receptor recognition sites in rat frontal cortex homogenates. Format: tissue-based. The essentials:
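Competition binding against tritiated 8-OH-DPAT in rat frontal cortex homogenate. Ki values come from n separate determinations, each testing four to six ligand concentrations in triplicate.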
(In general: Loss of bound radioactivity is the signal in a displacement assay; it reports binding, not function.)
The compound `Cc1cc(N2CCNCC2)c2occc2c1` showed an inhibitory constant (Ki) of 120 nM.

`Cc1coc2c(N3CCNCC3)cccc12` had an inhibition constant (Ki) of 73 nM.

`C1=COc2c(cccc2N2CCNCC2)O1` returned a Ki of 12 nM.

In turn, `COc1ccc(N2CCNCC2)c2occc12` gave a Ki of 430 nM.

In the case of `c1cc(N2CCNCC2)c2[nH]ccc2c1`, the Ki was 200 nM.

In turn, `COc1ccc2c(c1N1CCNCC1)OCCO2` returned a Ki greater than 10000 nM.

Turning to `c1ccc2c(N3CCNCC3)cccc2c1`, affinity was put at a Ki of 18 nM.

As to `Brc1cc(N2CCNCC2)c2occc2c1`, affinity was put at a Ki of 35 nM.

In turn, `Brc1coc2c(N3CCNCC3)cccc12` showed a Ki of 130 nM.

Turning to `Cc1cc2cccc(N3CCNCC3)c2o1`, the Ki is 13 nM.

For `c1ccc(N2CCNCC2)cc1` [PHENYLPIPERAZINE], the Ki worked out at 500 nM.

With `Fc1ccc(N2CCNCC2)c2occc12`, the affinity, expressed as Ki, was 18 nM.

`c1cc2c(c(N3CCNCC3)c1)CCCC2` gave a Ki of 84 nM.

`Cc1ccc(N2CCNCC2)c2occc12`: the affinity corresponds to a Ki of 220 nM.

Compound `CC1=COc2c(cccc2N2CCNCC2)O1` displayed a Ki of 5.2 nM.

The compound `COc1cc(N2CCNCC2)c2occc2c1` registered a Ki of 28 nM.

With `Clc1ccc2c(c1N1CCNCC1)OCCO2`, the affinity, expressed as Ki, was 200 nM.

`COc1ccc(N2CCNCC2)cc1`: the affinity, expressed as Ki, was 20000 nM.

`COc1cccc(N2CCNCC2)c1`: the inhibition constant (Ki) came to 320 nM.

In turn, `O=[N+]([O-])c1ccc2ccoc2c1N1CCNCC1` had a Ki of 140 nM.

The compound `c1cc(N2CCNCC2)c2sccc2c1` yielded an inhibitory constant (Ki) of 9.9 nM.

As for `Fc1ccc2ccoc2c1N1CCNCC1`, the Ki stood at 5.8 nM.

The compound `Brc1ccc(N2CCNCC2)c2occc12` registered a Ki of 300 nM.

For the compound `COc1cccc(N2CCNCC2)c1OC`, the Ki turned out to be 1000 nM.

For `Fc1cc(N2CCNCC2)c2occc2c1`, affinity was put at a Ki of 105 nM.

The compound `N#Cc1ccc2ccoc2c1N1CCNCC1` displayed an inhibitory constant (Ki) of 220 nM.

These data come from ChEMBL document CHEMBL1128382, “N4-unsubstituted N1-arylpiperazines as high-affinity 5-HT1A receptor ligands” (J Med Chem, 1995).
